In the library only some 4.8% were active in any assay of this set; here they are far more common.
ALR inh: inhibitors of human ALR sulfhydryl oxidase, primary screen, biochemical, H2O2 detection, HRP-luminol luminescence, single point; inhibition, % (test concentration not listed); AID 485317, 2010; purified ALR, DTT oxidation; FAD-linked sulfhydryl oxidase ALR (Homo sapiens), P55789; actives 3.8% (n = 290,000);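 active means mean replicate inhibition above about 79%, with every replicate also reaching it, limit read from the data; inconclusive means only one of the two criteria met; inactive means mean below limit and not every replicate reaching it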
Target sequence (P55789 whole entry, looked up): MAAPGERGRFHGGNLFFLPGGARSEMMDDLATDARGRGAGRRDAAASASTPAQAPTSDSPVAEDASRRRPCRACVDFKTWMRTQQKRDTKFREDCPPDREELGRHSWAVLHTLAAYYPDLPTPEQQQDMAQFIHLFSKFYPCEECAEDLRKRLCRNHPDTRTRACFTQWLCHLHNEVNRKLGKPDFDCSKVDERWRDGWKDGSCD
UCH37 inh: inhibitors of human UCH37 deubiquitinase, primary screen, biochemical, Ub-AMC cleavage, fluorescence; inhibition, % (test concentration not listed); actives 0.33% (n = 330,000); purified proteasome/UCH37;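 active means mean inhibition over replicate wells above about 20%, limit read from the data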;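 further: 0% = compound-free wells with enzyme and 100% = wells lacking proteasome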
Target sequence (Q9Y5K5 whole entry, looked up): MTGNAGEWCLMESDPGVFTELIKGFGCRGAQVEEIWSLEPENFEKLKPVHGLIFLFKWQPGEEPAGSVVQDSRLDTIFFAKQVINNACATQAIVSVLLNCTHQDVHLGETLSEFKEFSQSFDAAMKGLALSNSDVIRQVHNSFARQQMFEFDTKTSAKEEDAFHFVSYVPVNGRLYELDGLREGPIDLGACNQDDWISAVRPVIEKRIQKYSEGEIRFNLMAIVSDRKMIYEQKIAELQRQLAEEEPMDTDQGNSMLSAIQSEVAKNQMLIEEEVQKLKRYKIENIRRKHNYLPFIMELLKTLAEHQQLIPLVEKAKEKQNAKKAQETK
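assay system = human UCH37 enzyme supplied as purified proteasome complex | amount = proteasome at 0.15 nM in the dispensed enzyme solution | schedule = 30 min compound-proteasome preincubation then 25 min substrate reaction, room temperature | measured by = fluorescence, ex 355 nm, em 460 nm | benchmarks = no-proteasome wells (full inhibition) and compound-free wells (no inhibition)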
ATG4B inh: ATG4B protease inhibitors, primary screen, biochemical, fluorescence, uHTS | inhibition, % at 8.33 µM | Cysteine protease ATG4B (Homo sapiens), Q9Y4P1 | AID 504462, 2011 | ATG4B cleavage of LC3-PLA2, NBD-HPC fluorescence, 1 h | actives 0.51% (n = 340,000); in the data active means inhibition above about 40%
NALP3 yeast inh: NALP3 inflammasome inhibitors in reconstituted yeast, primary screen, luminescence, uHTS; Yeast reconstituted NLRP3/ASC/caspase-1, beta-gal luminescence, 24 h; inhibition, % at 10 µM; actives 0.39% (n = 330,000);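 active means inhibition of 50% or more; inactive means inhibition below 50%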;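 further: plate controls were induced DMSO wells for no effect and uninduced yeast grown without galactose for full effect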
Calb FLC: C. albicans growth inhibition with fluconazole, primary screen, CaCi-2 strain, Alamar Blue fluorescence; growth inhibition, % (no concentration beside the values); AID 1979, 2009; C. albicans CaCi-2 (fluconazole-resistant clinical isolate) + fluconazole, 48 h; actives 0.57% (n = 300,000);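 active means growth inhibition above about 58% in most replicates, limit read from the data, passing the limit was not always enough; inconclusive means exactly half the replicates above a set limit; inactive means most replicates below a set limit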;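 further: all wells also contain fluconazole at 8 µg/ml as a sub-toxic cotreatment; 0% = median of DMSO wells and 100% = median of geldanamycin control wells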
NALP1 inh: NALP1 inflammasome inhibitors in reconstituted yeast, colorimetric, S. cerevisiae, triplicate retest; inhibition, % at 10 µM; actives 0.61% (n = 280,000); AID 2071, 2009; S. cerevisiae NALP1/ASC/caspase-1 growth, X-gal OD620, 72 h; in the data active means inhibition mostly above about 24%, no sharp cut-off; inactive means mostly below about 32%
NALP3 confirm: NALP3 inhibitors retested in yeast, confirmation, luminescence, single concentration | shares compounds with NALP3 yeast inh | yeast expressing human NALP3 | inhibition, % at 10 µM | actives 81% (n = 1,300); in the data active means inhibition above about 48%
Casp1-ASC yeast: CASP1-PYCARD signaling inhibition in yeast, confirmatory test, counterassay for NLRP3 inhibitor program, one-dose | inhibition, % at 10 µM | actives 66% (n = 1,000) | shares compounds with NALP3 yeast inh | yeast expressing Caspase-1-ASC, luminescence counter screen
NALP3 retest: NALP3 inhibitors in yeast, repeat test, confirmation, luminescence, single concentration, retest; shares compounds with NALP3 yeast inh; yeast expressing human NALP3, luminescence read-out; inhibition, % at 10 µM; actives 53% (n = 1,000); AID 488794, 2010
ATG4B conf: ATG4B protease inhibitors, retest, confirmation, biochemical, fluorescence, single concentration; shares compounds with ATG4B inh; ATG4B protease fluorescent substrate cleavage assay; inhibition, % at 8.33 µM; actives 92% (n = 320); in the data active means inhibition above about 39%
PLA2 ctr: PLA2 enzyme inhibition, counter-screen for ATG4B inhibitor project, biochemical, single concentration, uHTS hits. inhibition, % at 8.33 µM. actives 66% (n = 1,600). shares compounds with ATG4B inh. purified PLA2, NBD-C6-HPC fluorescence, 45 min
Target sequence (P04054 whole entry, looked up): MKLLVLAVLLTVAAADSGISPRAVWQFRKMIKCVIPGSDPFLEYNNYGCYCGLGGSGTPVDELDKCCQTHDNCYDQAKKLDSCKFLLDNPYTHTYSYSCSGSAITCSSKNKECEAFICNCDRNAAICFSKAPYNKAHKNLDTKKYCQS
UCH37 confirm: retest of human UCH37 deubiquitinase inhibitors, confirmation, biochemical, Ub-AMC cleavage rate, fluorescence; shares compounds with UCH37 inh; Proteasome-bound UCH37; inhibition, % at 20 µM; actives 27% (n = 480); AID 624100, 2012;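 active means average inhibition over replicates above about 50%, so the earlier screening hit is confirmed, limit read from the data; inactive means the rest, counted as false positives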;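 further: based on cleavage rate fitted by regression over a 30 min kinetic read; 0% = proteasome plus Ub-AMC and 100% = Ub-AMC without proteasome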
Numbers without * were called inactive; ? = inconclusive; / = not tested or not shown; ! = repeats disagree. Unless noted, no stated cut-off is given here; in the data, active means inhibition above about 50%; inactive means the rest.

SMILES	ALR inh	UCH37 inh	ATG4B inh	NALP3 yeast inh	Calb FLC	NALP1 inh	NALP3 confirm	Casp1-ASC yeast	NALP3 retest	others
c1ccc(OCc2nnnn2-c2ccccc2)cc1	-4	1	42*	-105	-26	-25	-66	-20	-36	PLA2 ctr=-2
Cc1ccc(Cl)cc1N1CCN(C(=O)c2ccc(CS(=O)Cc3ccc(Cl)cc3)o2)CC1 (configuration not stated)	2	1	-10	1	0	7	/	/	/
c1ccc(CSc2nnc(-c3cccs3)n2Cc2ccco2)cc1	26	3	58*	-103	121*	-10	-2	/	/	PLA2 ctr=60*
O=C(Nc1cccc(Cl)c1)c1ccc2ncsc2c1	/	-1	-7	67*	-14	23	86*	81*	76*
CCCc1ccc(C(=O)NNc2cc(Cl)ccc2Cl)cc1	-2	4	24	57*	2	6	54*	56*	49
Cc1ccc(C(=O)N2CC(=O)NC(=O)C2)cc1	-4	/	3	51*	8	8	49*	8	10
O=C(NN=Cc1c(O)ccc2ccccc12)c1ccncc1	/	/	-14	/	/	/	/	/	/
CN1C(=O)N(C)c2cccc3cccc1c23	-19	0	0	19	10	6	/	/	/
CCCCN1C(=O)/C(=C/C=C2\SCCN2C)SC1=S	/	8	73*	58*	0	4	48	64*	65*	PLA2 ctr=80*
Cc1ccc(C(=O)OCC(=O)NC2CCCCC2)o1	-6	/	6	2	-3	16	/	/	/
CCCCCCCCCCCCCCCC[N+](C)(C)CCN(Cc1ccc(OC)cc1)c1ncccn1	19	27*	67*	52*	/	/	21	/	/	PLA2 ctr=61*
Cn1c(=O)c2c(ncn2CCC(=O)NN=Cc2ccccc2)n(C)c1=O	/	5	/	/	/	/	/	/	/
CCc1sc(C(=O)Nc2nc(C)cs2)cc1C	/	-1	-2	56*	-14	28	72*	66*	54*
O=C(NCc1ccccc1)c1cccc(COc2ccc3c(c2)CCC3)c1	/	3	23	16	-11	40	/	/	/
S=C(Nc1ccc(Cl)c(Cl)c1)NC1CCCCC1	-8	4	48*	53*	-21	32	59*	85*	68*	PLA2 ctr=40
Oc1ccc(N=Nc2nc(-c3ccccc3)c(-c3ccccc3)[nH]2)cc1	14	10	48*	51*	11	32	62*	75*	50	ATG4B conf=67*;PLA2 ctr=40
CCCCCCCCCCCCCCCC[n+]1cccc(C(=O)N(CC)CC)c1	-40	58*!	6	63*	69	71*	73*	72*	68*	UCH37 confirm=66*
O=C(NC1CC1)c1ccc(-c2nc3ccccc3s2)s1	/	-15	-2	60*	-1	-5	55*	52*	48
CCCCCCCCNC(C)C(O)c1ccc(SC(C)C)cc1 (configuration not stated)	-19	2	1	67*	-36	78*	64*	52*	64*
Cc1ccc(C)c(NC(=S)NNC(=O)c2csc3c2CCCC3)c1	/	3	9	4	-1	4	/	/	/
NCCOc1ccccc1-c1ccccc1	-1	2	11	54*	-17	4	66*	56*	50*
CN(C)/N=C/c1ccc(Sc2ccc([N+](=O)[O-])cc2[N+](=O)[O-])o1	15	/	18	54*	6	27	46	/	/
Oc1ccc(/C=N/N2CCCCC2)c(O)c1O	64	/	0	15	12	-4	/	/	/
COc1ccccc1N1CCN(CC(O)COCCOc2ccc(Br)cc2)CC1 (configuration not stated)	/	2	-6	28	1	31	/	/	/
CC1CCCC(C)N1C(=O)c1cc(-c2ccco2)on1 (configuration not stated)	/	0	0	3	0	4	/	/	/
SMILES	ALR inh	UCH37 inh	ATG4B inh	NALP3 yeast inh	Calb FLC	NALP1 inh	NALP3 confirm	Casp1-ASC yeast	NALP3 retest	others
c1nc(C2CCCCC2)cc2cc3c(cc12)OCO3	/	/	7	51*	/	/	54*	/	/
CN(C)CCOC(c1ccccc1)c1ccccc1	-10	2	-7	24	/	/	/	/	/
C/C(C=NNC(=O)c1cc(C2CC2)[nH]n1)=C\c1ccccc1	/	6	/	/	/	/	/	/	/
O=C(COc1ccc(C=NNC(=O)CSCc2ccc([N+](=O)[O-])cc2)cc1)NCc1ccco1	/	4	/	/	/	/	/	/	/
COc1cc(C=NNC(=O)c2ccc(-c3ccccc3)cc2)ccc1OCC(N)=O	/	-34	/	/	/	/	/	/	/
CC12CCC(C(=O)Nc3ccccc3)(CC1=NO)C2(C)C (configuration not stated)	/	1	/	/	/	/	/	/	/
CC(=O)NN=C(C)C1COc2ccccc2O1 (configuration not stated)	/	2	/	/	/	/	/	/	/
COC(=O)NN=Cc1ccc(OC/C=C/c2ccccc2)c(OC)c1	/	3	/	/	/	/	/	/	/
COc1ccccc1N1CCN(CC(C)N(C(=O)C2CCCCC2)c2ccccn2)CC1 (configuration not stated)	32	1	-3	20	-5	4	/	/	/
CC(=O)C1=C(C)OC(N)=C(C#N)C1c1ccncc1 (configuration not stated)	-6	1	-8	-1	14	6	/	/	/
COc1ccc(NC(=O)CNC(=O)Cc2cccc3ccccc23)cc1	-1	1	-12	12	/	/	/	/	/
Oc1ccc(C=NNc2nc(N3CCCCCC3)nc(N3CCCCCC3)n2)c(O)c1	/	2	/	/	/	/	/	/	/
Cc1cc2ncn(S(=O)(=O)N3CCCCC3)c2cc1C	-6	2	-2	69*	-6	27	61*	74*	68*
